Laboratory results published in ChEMBL document CHEMBL4261585, “Synthesis of 1,2,3-triazole linked 4(3H)-Quinazolinones as potent antibacterial agents against multidrug-resistant Staphylococcus aureus” (Eur J Med Chem, 2018).
≈ marks a conversion by molar mass, not a printed value.

What was measured:
[1] = system: Staphylococcus aureus; assay: Antibacterial activity against Staphylococcus aureus ATCC 29213 after 16 to 18 hrs by CLSI method; format: functional
In short: (§1)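 Broth microdilution MIC per CLSI. A single colony from Mueller-Hinton agar is grown overnight in cation-supplemented Mueller-Hinton broth (37 °C, shaking, 18–24 h). Incubation is 37 °C for 16–18 h. MIC is the lowest concentration with no visible growth. Three independent runs, each in duplicate.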

[2] = system: Escherichia coli; assay: Antibacterial activity against Escherichia coli ATCC 25922 after 16 to 18 hrs by CLSI method; format: functional; in short: as §1
[3] = system: Klebsiella pneumoniae; assay: Antibacterial activity against Klebsiella pneumoniae ATCC BAA-1705 after 16 to 18 hrs by CLSI method; format: functional; in short: as §1
[4] = system: Acinetobacter baumannii; assay: Antibacterial activity against Acinetobacter baumannii BAA-1605 after 16 to 18 hrs by CLSI method; format: functional; in short: as §1
[5] = system: Pseudomonas aeruginosa; assay: Antibacterial activity against Pseudomonas aeruginosa ATCC 27853 after 16 to 18 hrs by CLSI method; format: functional; in short: as §1
[6] = system: Mycolicibacterium fortuitum; assay: Antimycobacterial activity against Mycobacterium fortuitum by pesto blue-dye based broth microdilution assay; format: functional
[7] = system: Mycobacteroides chelonae; assay: Antimycobacterial activity against Mycobacterium chelonae by pesto blue-dye based broth microdilution assay; format: functional
[8] = system: Mycobacteroides abscessus; assay: Antimycobacterial activity against Mycobacterium abscessus by pesto blue-dye based broth microdilution assay; format: functional
[9] = system: Mycobacterium tuberculosis; assay: Antimycobacterial activity against Mycobacterium tuberculosis H37Rv ATCC 27294 after 7 days by pesto blue-dye based broth microdilution assay; format: functional; details: H37Rv ATCC 27294, 168 h
In short: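 Broth microdilution in Middlebrook 7H9 with 10% ADC-Tween-80 (0.2% glycerol, 0.05% Tween-80). Compound is added from 10 mg/mL DMSO stocks as two-fold dilutions, 64–0.5 mg/L. Plates are incubated 7 days at 37 °C and read with PrestoBlue resazurin dye. MIC is the lowest concentration inhibiting visible growth, three replicates in duplicate.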

[10] = Cytotoxicity against African green monkey Vero cells after 72 hrs by MTT assay; format: cell-based; details: chlorocebus sabaeus
In short: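 Vero cells are seeded at ~10³ per well and held 24 h at 37 °C, 5% CO₂. Compound at 100–5 mg/L is then added for 72 h. MTT is added at […], and formazan is dissolved in DMSO and read at 540 nm. CC50 is the lowest concentration giving 50% loss of viability. Doxorubicin is the positive control. Triplicate experiments.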

[11] = Selectivity index, ratio of CC50 for African green monkey Vero cells to MIC for Staphylococcus aureus ATCC 29213; format: toxicity; details: read-out: Selectivity Index
In short: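 Selectivity index is calculated as the Vero CC50 divided by the MIC against S. aureus ATCC 29213. CC50 comes from a 72 h MTT assay at 100–5 mg/L. MIC comes from CLSI broth microdilution at ~10⁶ CFU/mL, 37 °C, 16–18 h.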

[12] = system: Staphylococcus aureus; assay: Antibacterial activity against methicillin-sensitive Staphylococcus aureus ATCC 29213 by CLSI method; format: functional
In short: (§2)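 Broth microdilution to CLSI. A single colony from Mueller-Hinton agar is grown overnight in cation-supplemented MHB at 37 °C with shaking, 18–24 h. Levofloxacin is the reference. MIC is the lowest concentration with no visible growth, from three independent runs in duplicate.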

[13] = system: Staphylococcus aureus; assay: Antibacterial activity against methicillin-resistant Staphylococcus aureus NR119 by CLSI method; format: functional; in short: as §2
[14] = system: Staphylococcus aureus; assay: Antibacterial activity against methicillin-resistant Staphylococcus aureus NR10129 by CLSI method; format: functional; in short: as §2
[15] = system: Staphylococcus aureus; assay: Antibacterial activity against methicillin-resistant Staphylococcus aureus NR10198 by CLSI method; format: functional; in short: as §2
[16] = system: Staphylococcus aureus; assay: Antibacterial activity against methicillin-resistant Staphylococcus aureus NR10192 by CLSI method; format: functional; in short: as §2
[17] = system: Staphylococcus aureus; assay: Antibacterial activity against methicillin-resistant Staphylococcus aureus NR10186 by CLSI method; format: functional; in short: as §2
[18] = system: Staphylococcus aureus; assay: Antibacterial activity against methicillin-resistant Staphylococcus aureus NR10193 by CLSI method; format: functional; in short: as §2
[19] = system: Staphylococcus aureus; assay: Antibacterial activity against methicillin-resistant Staphylococcus aureus NR10194 by CLSI method; format: functional; in short: as §2
[20] = system: Staphylococcus aureus; assay: Antibacterial activity against methicillin-resistant Staphylococcus aureus NR10191 by CLSI method; format: functional; in short: as §2
[21] = system: Staphylococcus aureus; assay: Antibacterial activity against vancomycin-resistant Staphylococcus aureus VRS1 by CLSI method; format: functional; in short: as §2
[22] = system: Staphylococcus aureus; assay: Antibacterial activity against vancomycin-resistant Staphylococcus aureus VRS4 by CLSI method; format: functional; in short: as §2
[23] = system: Staphylococcus aureus; assay: Antibacterial activity against vancomycin-resistant Staphylococcus aureus VRS12 by CLSI method; format: functional; in short: as §2
[24] = system: Escherichia coli; assay: Antibacterial activity against Escherichia coli ATCC 25922 after 16 to 18 hrs in presence of PMBN by CLSI method; format: functional
In short: (§3)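 MIC per CLSI broth microdilution with compound combined with a sub-lethal level of polymyxin B nonapeptide. Inoculum is ~10⁶ CFU/mL in cation-supplemented Mueller-Hinton broth. Incubation is 37 °C for 16–18 h. MIC is read as the absence of visible growth. Three independent runs, each in duplicate.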

[25] = system: Acinetobacter baumannii; assay: Antibacterial activity against Acinetobacter baumannii BAA-1605 after 16 to 18 hrs in presence of PMBN by CLSI method; format: functional; in short: as §3

Compound: Cc1cccc(-n2cc(COc3cccc(-n4c(/C=C/c5ccc(C#N)cc5)nc5ccccc5c4=O)c3)nn2)c1
- MIC [1]: 0.5 µg/mL (≈ 0.932 µM)
- MIC [2]: > 64 µg/mL
- MIC [3]: > 64 µg/mL
- MIC [4]: > 64 µg/mL
- MIC [5]: > 64 µg/mL
- MIC [6]: > 64 µg/mL
- MIC [7]: > 64 µg/mL
- MIC [8]: > 64 µg/mL
- MIC [9]: > 64 µg/mL
- CC50 at 72 h [10]: 20 µg/mL (≈ 37.3 µM)
- selectivity ratio [11]: 40

Compound: N#Cc1ccc(/C=C/c2nc3ccccc3c(=O)n2-c2cccc(OCc3cn(-c4ccc(Cl)cc4)nn3)c2)cc1
- MIC [1]: 0.5 µg/mL (≈ 0.898 µM)
- MIC [2]: > 64 µg/mL
- MIC [3]: > 64 µg/mL
- MIC [4]: > 64 µg/mL
- MIC [5]: > 64 µg/mL
- MIC [6]: > 64 µg/mL
- MIC [7]: > 64 µg/mL
- MIC [8]: > 64 µg/mL
- MIC [9]: > 64 µg/mL
- CC50 at 72 h [10]: 20 µg/mL (≈ 35.9 µM)
- selectivity ratio [11]: 40

Compound: C[C@H]1COc2c(N3CCN(C)CC3)c(F)cc3c(=O)c(C(=O)O)cn1c23.C[C@H]1COc2c(N3CCN(C)CC3)c(F)cc3c(=O)c(C(=O)O)cn1c23.O [LEVOFLOXACIN]
- MIC [1]: 0.125 µg/mL
- MIC [3]: 64 µg/mL
- MIC [5]: 0.5 µg/mL
- MIC [12]: 0.5 µg/mL
- MIC [13]: 16 µg/mL
- MIC [14]: 0.5 µg/mL
- MIC [15]: 32 µg/mL
- MIC [16]: 8 µg/mL
- MIC [17]: 8 µg/mL
- MIC [18]: 32 µg/mL
- MIC [19]: 0.5 µg/mL
- MIC [20]: 32 µg/mL
- MIC [21]: 32 µg/mL
- MIC [22]: > 64 µg/mL
- MIC [23]: 32 µg/mL

Compound: C[C@@H](O)[C@H]1C(=O)N2C(C(=O)O)=C(S[C@@H]3CN[C@H](C(=O)N(C)C)C3)[C@H](C)[C@H]12 [MEROPENEM]
- MIC [12]: 4 µg/mL (≈ 10.4 µM)
- MIC [13]: > 64 µg/mL
- MIC [14]: 16 µg/mL (≈ 41.7 µM)
- MIC [15]: > 64 µg/mL
- MIC [16]: 64 µg/mL (≈ 167 µM)
- MIC [17]: 16 µg/mL (≈ 41.7 µM)
- MIC [18]: > 64 µg/mL
- MIC [19]: 4 µg/mL (≈ 10.4 µM)
- MIC [20]: > 64 µg/mL
- MIC [21]: > 64 µg/mL
- MIC [22]: > 64 µg/mL
- MIC [23]: > 64 µg/mL

Compound: CO[C@H]1/C=C/O[C@@]2(C)Oc3c(C)c(O)c4c(O)c(c(/C=N/N5CCN(C)CC5)c(O)c4c3C2=O)NC(=O)/C(C)=C\C=C\[C@H](C)[C@H](O)[C@@H](C)[C@@H](O)[C@@H](C)[C@H](OC(C)=O)[C@@H]1C [RIFAMPIN]
- MIC [2]: 4 µg/mL (≈ 4.86 µM)
- MIC [4]: 4 µg/mL (≈ 4.86 µM)
- MIC [24]: 0.125 µg/mL
- MIC [25]: 0.25 µg/mL

Compound: CN[C@H](CC(C)C)C(=O)N[C@H]1C(=O)N[C@@H](CC(N)=O)C(=O)N[C@H]2C(=O)N[C@H]3C(=O)N[C@H](C(=O)N[C@H](C(=O)O)c4cc(O)cc(O)c4-c4cc3ccc4O)[C@H](O)c3ccc(c(Cl)c3)Oc3cc2cc(c3O[C@@H]2O[C@H](CO)[C@@H](O)[C@H](O)[C@H]2O[C@H]2C[C@](C)(N)[C@H](O)[C@H](C)O2)Oc2ccc(cc2Cl)[C@H]1O [VANCOMYCIN]
- MIC [21]: > 64 µg/mL
- MIC [22]: > 64 µg/mL
- MIC [23]: > 64 µg/mL
